# Hits are enriched below; roughly 2% of the tested compounds scored in any of these assays.
# MC4R ag barr = agonists of human melanocortin 4 receptor (MC4R) beta-arrestin. 360,000 tested, 0.98% active. U2OS MC4R beta-arrestin complementation, luminescence; percent of melanotan II response, DMSO zero. activation, % at 8.9 µM;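 active = activation above a per-plate cutoff, the mean activation of sample wells on that plate plus 3 SD, cut at about 8% in these data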
# Target sequence (P32245 whole entry, looked up): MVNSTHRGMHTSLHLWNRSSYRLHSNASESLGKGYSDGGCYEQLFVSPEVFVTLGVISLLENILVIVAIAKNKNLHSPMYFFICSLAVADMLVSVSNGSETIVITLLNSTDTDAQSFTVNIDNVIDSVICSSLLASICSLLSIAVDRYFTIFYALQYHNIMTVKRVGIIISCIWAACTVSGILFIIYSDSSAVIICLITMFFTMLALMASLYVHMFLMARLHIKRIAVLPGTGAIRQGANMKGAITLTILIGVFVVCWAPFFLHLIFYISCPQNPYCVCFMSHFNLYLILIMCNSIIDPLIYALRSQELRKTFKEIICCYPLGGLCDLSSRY
# UPR XBP1 act = activators of adaptive arm of unfolded protein response (XBP1); CHO-XBP1 luciferase reporter, IRE1-XBP1 UPR activation, luminescence; percent of tunicamycin response, DMSO as zero; activation, % at 20 µM; 330,000 tested, 0.33% active; AID 463104;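 active = versus positive control, 20 µM dose yields 30% or more activation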;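 also: 100% = tunicamycin at 10 µg/mL and 0% = DMSO only wells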
#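 Assay system: CHO-XBP1 luciferase reporter cells; Schedule: 6 h treatment, 37 °C; Detection: glow luminescence from Steady-Glo reagent; Benchmarks: high control tunicamycin 10 µg/mL final, low control DMSO vehicle only.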
# MC4R antag cAMP = antagonists of human melanocortin 4 receptor (MC4R). inhibition, % at 6.5 µM. P32245. AID 540295. 360,000 tested, 0.48% active. MC4R-expressing cells, MTII-stimulated cAMP, LANCE TR-FRET;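 active = inhibition above its plate's cutoff, the mean of tested wells on that plate plus 3 SD, cut at about 29% in these data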;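 also: 0% = Melanotan II alone and 100% = Melanotan II plus saturating MCL0020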
#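 Material: human MC4R-expressing U2OS cells. Probe or stimulus: Melanotan II challenge. Dosing: 6.5 µM single dose. Times: 30-min compound, 1-h challenge, 1-h detection, room temperature. Technique: TR-FRET with Eu-cAMP and labeled anti-cAMP, 671 nm. Replication: singlicate.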
# A1 inh = inhibitors of the anti-apoptotic protein A1, read as caspase activation; MEF A1-2A-BIM cells, Caspase-Glo 3/7 luminescence, 3 h; percent of clofoctol response, vehicle zero; caspase activation, % (concentration not given with the values); 330,000 tested, 0.066% active; AID 2462;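 active = over half of replicate activation scores above 10%, or exactly half above 10 with the replicate mean above 10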
# UPR CHOP act = activators of apoptotic arm of unfolded protein response (CHOP); 330,000 tested, 0.34% active; AID 449763; CHO-CHOP luciferase reporter, UPR activation, luminescence; percent of tunicamycin response over DMSO baseline; activation, % at 10 µM;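 active = at 10 µM dose, activation of 40% or more, normalized to positive control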;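 also: 100% = tunicamycin at 10 µg/mL and 0% = DMSO alone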
#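 System: CHO-CHOP luciferase reporter cell line | Buffer or medium: F12 medium containing 10% fetal bovine serum | Doses: One dose, 10 µM in 0.5% DMSO | Times: 6 h compound exposure at 37 °C after overnight seeding | Signal: Luciferase luminescence | Read-out: % activation vs tunicamycin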
# U2OS cAMP counter = counter-screen for MC4R antagonists: nonselective cAMP signaling inhibitors; shares compounds with MC4R antag cAMP; parental U2OS, forskolin cAMP, LANCE TR-FRET; inhibition, % at 6.5 µM; 1,600 tested, 26% active; AID 602193;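 active = mean inhibition over triplicates above the low-control well mean plus 3 SD, set per campaign, cut at about 13% in these data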;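 also: signal is single emission at 671 nm which falls as cellular cAMP rises; 0% = forskolin-stimulated wells and 100% = buffer without forskolin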
# MC4R cAMP antag = human MC4R cAMP antagonism confirmation. shares compounds with MC4R antag cAMP. MC4R-expressing cells, MTII-stimulated cAMP, TR-FRET. inhibition, % at 6.5 µM. 1,600 tested, 27% active. AID 602195; in the data active = inhibition above about 29%;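 also: 0% = agonist stimulated wells alone and 100% = agonist stimulated wells plus saturating reference antagonist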
# An asterisk follows results filed as active; ? = inconclusive; . = no result shown; + = active, no number.
SMILES,MC4R ag barr,UPR XBP1 act,MC4R antag cAMP,A1 inh,UPR CHOP act,U2OS cAMP counter,MC4R cAMP antag
CCOc1ccc(C2C(C(=O)c3ccc(C)o3)=C(O)C(=O)N2c2nc(C)c(C(=O)OC)s2)cc1 (centres undefined),1.0,6.6,+,0.5,3.7,74.5*,143.4*
COc1cc(CNC(=O)c2cc(-c3ccc(F)cc3OC)n[nH]2)cc(OC)c1,-0.3,.,-3.1,.,.,.,.
CN[C@H]1C[C@H]2c3[nH]c4ccc(-c5ccc(OC)cc5)cc4c3CCN2C(=O)[C@H]1[C@H](C)O,-1.8,.,13.7,.,.,.,.
S=c1[nH]ncn2c1cc1oc3ccccc3c12,-1.8,1.1,33.6*,-0.1,4.5,22.3*,41.1*
Cc1ccc(C)c(Cn2c(C)nc3c(sc(=S)n3-c3ccccc3)c2=O)c1,-0.9,0.1,30.8*,0.5,2.1,2.2,-5.3
COCCN(CC(=O)NC1CCCCC1)C(=O)/C=C/C(=O)c1ccc(OC)cc1O,-5.6,.,41.1*,.,.,1.7,5.2
COc1ccccc1-c1cnc(C(O)c2ccc(Cl)cc2C)[nH]1 (centres undefined),1.1,.,9.8,.,.,.,.
COc1ccc(C(C)=O)cc1Cn1c(=O)cc(C)[nH]c1=O,0.9,-3.2,29.8*,-0.1,-0.2,-1.7,-8.6
C[C@H](CO)N1C[C@H](C)[C@@H](CN(C)C(=O)NC2CCCCC2)Oc2c(NC(=O)Nc3ccc(C(F)(F)F)cc3)cccc2C1=O,0.2,2.5,29.9*,-0.3,4.4,1.6,18.3
Cc1cccc(C)c1NC(=O)c1sc(N)nc1-c1ccccc1,1.3,0.0,29.9*,0.8,-2.2,-2.9,5.4
CCCNC(=O)C1(C)CCN(Cc2ccc(OC)c3ccccc23)C1 (centres undefined),-0.4,.,4.2,.,.,.,.
Cc1csc(CN(C)C(=O)CC2C(=O)NCCN2Cc2ccc(-c3ccccc3)cc2)n1 (centres undefined),1.4,1.1,28.9*,0.4,-1.9,-1.7,3.5
COc1cc(OC)c(C#N)c(S(=O)(=O)Cc2ccccc2)c1,0.2,-4.3,9.9,-0.1,1.7,.,.
COc1ccccc1N(C)S(=O)(=O)c1ccc(C(=O)N(C)Cc2cccc(F)c2)cc1,-2.2,.,-0.5,.,.,.,.
COc1cc(/C=C(\C#N)c2nc3ccccc3[nH]2)ccc1OC(=O)c1ccco1,-0.1,16.8,-8.7,-9.2,6.8,.,.
Cc1ccc(OCC(=O)Sc2ccc(C)cc2)cc1,0.0,26.8,2.7,0.5,4.8,.,.
CC12CCC=CC1=C(C=O)C1C2CCC2(C)C(O)CCC12 (centres undefined),-1.9,.,6.0,.,.,.,.
COC(=O)C1=C(C(=O)OC)SC2(S1)C(C(=O)OC)=C(C(=O)OC)SC1=C2c2cc(C)cc(C)c2NC1(C)C,-1.6,1.6,53.5*,-0.2,19.4,15.0*,39.9*
CC(C)CN1CCN(C(=O)COC(=O)c2ccc(S(C)(=O)=O)c([N+](=O)[O-])c2)CC1,-1.3,.,31.0*,.,.,23.1*,41.4*
CCCc1nc(SCC(=O)Nc2nc3c(s2)CCCC3)c2ccccc2n1,2.2,-2.5,35.6*,-0.6,-1.1,10.7,27.0
COc1ccccc1-c1c(C)oc2cc(OCC(=O)OCc3ccccc3)ccc2c1=O,0.2,-1.2,36.6*,-1.1,-2.5,14.4*,37.8*
Cc1nn(CC(=O)Nc2ccccn2)c(C)c1Br,2.2,-1.5,32.3*,?,2.0,1.5,-1.4
COc1ccc2c(c1)CC(N1CCN(C)CC1)c1cc(OC)ccc1S2 (centres undefined),-1.4,4.1,0.7,0.3,-0.3,.,.
O=C(COC(=O)c1ccc2c(c1)C(=O)N(c1cccc3ncccc13)C2=O)c1ccc(Cl)cc1,3.0,-3.2,-5.2,-0.4,-1.7,.,.
CCOC(=O)c1c(NC(=O)COc2cccc3c2CCN(C)C3=O)sc2c1CCC2,8.7*,-1.4,29.8*,-0.8,9.3,9.2,51.5*
SMILES,MC4R ag barr,UPR XBP1 act,MC4R antag cAMP,A1 inh,UPR CHOP act,U2OS cAMP counter,MC4R cAMP antag
Cc1cccnc1C(NC(=O)C1CCN(CCCOc2ccc(F)cc2)CC1)c1ccccc1 (centres undefined),0.9,.,-5.8,.,.,.,.
O=C(CSc1nc2ccccc2n1CCc1ccccc1)N1CCOCC1,-1.1,0.0,32.6*,-0.3,1.5,0.1,10.0
CCCCNC(=O)C1(C)CCCCCN1Cc1cccc2c(OC)cc(C(=O)OCC)cc12 (centres undefined),-1.5,.,29.7*,.,.,1.2,4.0
Oc1cccc(/C=N/Nc2ncnc3c2ncn3Cc2ccccc2)c1,-1.1,3.0,-1.2,0.4,1.8,.,.
CN(CCC#N)C(=O)COC(=O)c1ccccc1C(=O)c1ccc(Cl)c([N+](=O)[O-])c1,-4.3,.,33.5*,0.2,.,23.6*,4.7
COc1ccc(S(=O)(=O)NNC(=O)c2cccs2)cc1,0.1,1.4,32.5*,1.0,1.2,1.4,-5.4
C#Cc1cccc(N2C(=O)C3C4C=CC(C3C2=O)C2C(=O)N(c3cccc(C#C)c3)C(=O)C42)c1 (centres undefined),-1.7,.,-2.3,.,.,.,.
COc1ccc(-c2c(C)[nH]n3c(=O)c(Cc4ccccc4)c(C)nc23)cc1OC,-2.9,-3.1,30.7*,-0.2,-1.8,1.7,6.8
CS(=O)(=O)N1CCN(c2nnc(-c3ccccc3)c3ccccc23)CC1,0.3,-1.0,16.6,0.2,1.2,.,.
O=C(CCN1C(=O)/C(=C/c2ccccc2)SC1=S)N1CCCCCC1,-0.6,0.2,13.1,-0.5,10.1,.,.
COc1ccc(CNC(=O)CSc2nnc(NC(=O)C3CC3)s2)cc1,-1.2,-2.8,29.2*,-0.5,1.7,-0.2,-5.5
Cc1cc(C)n(-c2nc(N(c3ccccc3)c3ccccc3)nc(-n3nc(C)cc3C)n2)n1,4.3,-4.8,61.8*,0.5,-7.1,2.9,-7.0
CC1(C)Cc2c(c(N3CCOCC3)nc3sc4c(=O)[nH]cnc4c23)CS1,0.5,5.0,-37.9,0.3,-1.9,.,.
CCOc1ccc(CNC(=O)CCCc2cn(C)c3ccccc23)cc1,1.8,-2.7,9.1,-0.7,-0.5,.,.
O=C(Nc1ccc(Cl)cc1)C1Cc2c(-c3ccccc3)ccnc2O1 (centres undefined),1.2,.,6.1,.,.,.,.
COc1ccc(/C=C/C(=O)N(C)CC(=O)Nc2cccc(F)c2)cc1S(=O)(=O)N1CCCCC1,-2.5,-3.6,0.1,.,-1.1,.,.
O=C(OCCN1CCCCC1)c1ccccc1Br,-0.3,-4.3,29.8*,-0.3,1.7,-1.1,0.1
COc1ccccc1Cn1c(=S)[nH]c2ccc(Br)cc2c1=O,1.2,.,6.1,-0.5,.,.,.

# Assay outcomes from PubChem.
